Compounds with a hit are over-represented: about 2.8% of the library has one in this group of screens.
m-calpain inh – blocks pig calpain II enzyme activity; 0.37% of 220,000 active; inhibition, % at 16 µM; AID 1236; purified calpain II, fluorogenic peptide substrate, 30 min;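 active = inhibition above about 50%, limit read from the data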
Calb biofilm kill – mixtures killing C. albicans biofilm. 0.02% of 120,000 active. inhibition, % at 7.6 µM. C. albicans biofilm persisters + clotrimazole, fluorescence viability; primary screen in compound mixtures of four per well. AID 1242;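 active = inhibition above 30.3% in the primary screen of four-compound pools, then above 30% when the compound was retested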;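 note: compounds exposed to preformed 24 h biofilms for 48 h; 0% = untreated biofilm control and 100% = clotrimazole plus chlorhexidine kill blank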
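Assay system: C. albicans biofilms / Medium: RPMI/MOPS medium, pH 7.0 / Schedule: biofilm formation 24 h, compound exposure 48 h, 37 °C / Measured by: Alamar Blue fluorescence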
Mcl1-Bid inh – disrupts binding of human Mcl-1 to Bid peptide; Q07820; TR-FRET Mcl-1/Bid-Dy647 peptide binding, 1536-well; inhibition, % at 21.7 µM; 0.97% of 220,000 active;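 active = compounds that cut the binding signal by more than half at the single screening dose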;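 note: His-tagged Mcl-1 with europium anti-His antibody binding Bid BH3 peptide; 0% = Mcl-1 plus peptide wells and 100% = peptide-only wells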
Target sequence (Q07820 whole entry, looked up): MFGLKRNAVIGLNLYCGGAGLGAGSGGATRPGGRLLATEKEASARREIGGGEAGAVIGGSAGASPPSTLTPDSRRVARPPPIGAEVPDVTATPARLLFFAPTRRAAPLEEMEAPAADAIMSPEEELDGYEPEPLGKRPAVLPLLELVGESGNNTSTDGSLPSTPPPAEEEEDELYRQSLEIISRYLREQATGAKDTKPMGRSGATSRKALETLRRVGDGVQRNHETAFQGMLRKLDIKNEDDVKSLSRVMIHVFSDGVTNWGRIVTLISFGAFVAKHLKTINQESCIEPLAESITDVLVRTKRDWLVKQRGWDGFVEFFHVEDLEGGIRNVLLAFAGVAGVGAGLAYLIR
Arbovirus anti – blocks arbovirus infection; arbovirus infection cell-based antiviral screen; inhibition, % at 10 µM; 0.37% of 200,000 active; AID 1251; in the data active = inhibition above about 30%
Bim-Mcl-1 – inhibitors of Bim-Mcl-1 interaction, human | Q07820 | Bead-based flow cytometry, Bim peptide-Mcl-1 binding | inhibition, % at 10 µM | 0.1% of 190,000 active; in the data active = inhibition above about 40%;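 note: 0% = no compound tracer wells and 100% = peptide blocker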
Mcl1 Noxa PPI – Mcl-1/Noxa interaction inhibition; Q07820; TR-FRET Mcl-1/Noxa peptide binding, 2 h; inhibition, % at 21.7 µM; 1.5% of 220,000 active; AID 1022;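 active = compounds that cut the protein-peptide binding signal by more than 50% relative to plate controls in a single-dose test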;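 note: His-tagged Mcl-1 with rhodamine Noxa BH3 peptide and terbium anti-His antibody; 0% = Mcl-1 plus Noxa peptide wells and 100% = peptide-only wells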
* = called active by the depositor; i = inactive; / = no result shown.

SMILES | m-calpain inh | Calb biofilm kill | Mcl1-Bid inh | Arbovirus anti | Bim-Mcl-1 | Mcl1 Noxa PPI
CCOC(=O)C1C(c2cccs2)NC(=O)N(C)C1(O)C(F)(F)F (stereo not drawn) | -6 | / | 61* | 20 | -1 | 0
O=C(N/N=C/C=C\c1ccco1)c1ccccn1 | 1 | 19 | -37 | / | / | -5
CS(=O)(=O)c1ccc(C(=O)N2CCc3ccccc3C2)cc1 | 59* | 10 | -24 | 17 | 2 | -6
O=C(COc1ccccc1)NN1C(=O)CSC1=S | 17 | 6 | -98 | 3 | -1 | 7
O=C(NCc1cccnc1)/C(=C\c1ccc(-c2ccc(Cl)c(Cl)c2)o1)S(=O)(=O)c1ccccc1 | -93 | 21 | 55* | -41 | -5 | 40
Cc1ccc(NC(=O)c2noc3c2CCC3)cc1C | -38 | 27 | -50 | 4 | -1 | 54*
Cc1ccc(-c2csc(NC(=O)C3=NN(c4ccccc4)C(=O)CC3)n2)cc1 | -40 | 20 | -13 | 67* | 0 | 38
O=C(CC1S/C(=N/N=C/c2c[nH]c3ccccc23)NC1=O)Nc1ccccc1 (stereo not drawn) | 7 | 14 | 56* | -3 | -3 | 61*
COc1ccc(S(=O)(=O)N/N=C(/C)c2cccc(NC(=O)c3ccccc3Cl)c2)cc1 | -16 | / | -81 | 37* | 0 | 6
COc1cc(-c2nnc(SCc3cc(=O)oc4cc(O)c(O)cc34)o2)cc(OC)c1OC | -300 | / | -72 | -7 | 5 | 77*
O=c1n(-c2ccccc2)c(=O)n2n1CCCC2 | -41 | / | 7 | 0 | -1 | 0
CC(=O)Nc1ccc(S(=O)(=O)Nc2nc3ccccc3nc2Nc2ccc3ccccc3c2)cc1 | -160 | 2 | -18 | -6 | -17 | 32
CN1CCN(c2cc3c(c4c2[nH]c2ccccc24)C(=O)CC(C)(C)C3)CC1 | -362 | / | -13 | -27 | 1 | 54*
O=C(c1cnc(Cl)c(Cl)c1)N1CCC(Cc2ccccc2)CC1 | 36 | 8 | 4 | 8 | 1 | 51*
CC(=O)n1cc(C(C[N+](=O)[O-])SCCN)c2ccccc21 (stereo not drawn) | -21 | / | 53* | -5 | -8 | 53*
CC(C)CC1NC(=O)N(CC(=O)N2c3ccccc3NC(=O)C2(C)C)C1=O (stereo not drawn) | 8 | 12 | -29 | 1 | 0 | 82*
O=C(N/N=C/c1ccc([N+](=O)[O-])o1)C1CC1 | 11 | 12 | -16 | 0 | -1 | 16
COc1ccc2c(Cl)c(C(=O)N/N=C/c3ccc4c(c3)OCO4)sc2c1 | -125 | / | 37 | -3 | -3 | -5
COc1ccccc1/C=C1/SC(=O)N(CCC(=O)Nc2ccc(S(=O)(=O)Nc3nccs3)cc2)C1=O | -25 | 7 | -135 | -4 | -4 | 78*
COc1cc(NS(=O)(=O)c2ccc(NC(=O)/C(=C/c3ccccc3Cl)NC(=O)c3ccccc3)cc2)nc(OC)n1 | -4 | -5 | -39 | 14 | 0 | 5
COC(=O)c1[nH]c2ccccc2c1NC(=O)c1ccccc1[N+](=O)[O-] | 6 | 14 | -4 | -14 | 93* | -3
CN(C)c1ccc(/C=C2/SC(=O)N(CCN=C3NS(=O)(=O)c4ccccc43)C2=O)cc1 | 22 | 14 | 34 | -23 | 78* | 52*
C/C(=N\NC(=O)c1c(Cl)c(C)nn1C)c1cccc(NC(=O)COc2ccccc2)c1 | 40 | / | 60* | -5 | 4 | -65
O=C(COc1ccc2ccc(=O)oc2c1)c1ccccc1 | -2 | 11 | 21 | / | / | 16
CN(C)CCCNc1ncnc2scc(-c3ccccc3)c12 | -30 | -4 | 35 | -17 | 0 | 24
SMILES | m-calpain inh | Calb biofilm kill | Mcl1-Bid inh | Arbovirus anti | Bim-Mcl-1 | Mcl1 Noxa PPI
C/C(=N/NC(=O)CNC(=O)c1ccccn1)c1ccc([N+](=O)[O-])cc1 | -5 | 13 | -27 | 4 | -1 | 17
CCOC(=O)c1cnn(-c2ccc([N+](=O)[O-])cc2)c1N | 16 | 27 | -12 | / | / | 14
CN(C)N1C(N)=C(C#N)C(c2cccnc2)C2=C1CC(C)(C)CC2=O (stereo not drawn) | -7 | / | 62* | 10 | -4 | 22
Cc1ccsc1/C=N/NC(=O)c1cccnc1 | 9 | 8 | -53 | / | / | -50
Cc1cccc2cc(/C=N/NC(=O)CN3CCOCC3)c(Cl)nc12 | -32 | / | 87* | 4 | -2 | -1
CCCN1C(=O)/C(=C/c2nc3ccccc3c(=O)[nH]2)c2ccccc21 | -32 | 8 | 42 | 9 | -5 | 44
CNc1nn(-c2cccc(Cl)c2)nc1N | 2 | / | 96* | -12 | -6 | -66
O=C(/C=C\c1ccco1)Nc1nc(-c2ccccc2)cs1 | -6 | -16 | -26 | 9 | -6 | -3
CC1CCN(CCCn2c(=S)[nH]c3c(sc4ccccc43)c2=O)CC1 | 6 | 12 | -80 | 4 | -3 | 59*
O=C(/C=C/c1ccc2c(c1)OCO2)Nc1nc2ccc(F)cc2s1 | 13 | 19 | 61* | / | / | 71*
CC1=CC(C)(C)Nc2ccccc21 | 9 | / | 28 | -1 | -1 | 67*
O=C(O)c1cccn2c(=O)c3ccccc3nc12 | -53 | / | -7 | 3 | -1 | -2
CC(C)c1nc(CN(C)C(=O)N[C@H](C(=O)N[C@@H](Cc2ccccc2)C[C@H](O)[C@H](Cc2ccccc2)NC(=O)OCc2cncs2)C(C)C)cs1 | 15 | / | 1 | -15 | 0 | -12
O=[N+]([O-])c1cccc(/C=C/c2nc(C=Nc3ccc4ccccc4c3)c(O)o2)c1 | 23 | / | 66* | -19 | 2 | 81*
O=C(CSc1nc2c(cnn2-c2ccc(F)cc2)c(=O)[nH]1)N1CCCc2ccccc21 | -47 | / | 94* | 19 | 0 | -1
C#CCOCCOCCOCCNc1nc(N2CCN(C(=O)C(Cc3ccc(O)cc3)n3cc(C(N)CC(C)C)nn3)CC2)nc(N2CCN(C(=O)C(Cc3cc4ccccc4[nH]3)n3cc(C(N)Cc4ccc(O)cc4)nn3)CC2)n1 (stereo not drawn) | -56 | 11 | 96* | -8 | -5 | 37
COc1ccc(NC(C)C(=O)Nc2ccc(C#N)cc2)cc1Cl (stereo not drawn) | -144 | / | 89* | 16 | 0 | 92*
CN(c1ccc(O)cc1)c1nc(-c2cccs2)cs1 | 15 | -7 | -32 | 1 | 0 | 2
Cc1cccc(N2CCN(C(=O)C3COc4ccccc4O3)CC2)c1C (stereo not drawn) | 4 | 16 | -3 | 36* | 1 | 20
CC1CCN(Cc2cnc(Cl)s2)CC1 | 51* | / | 5 | 10 | -3 | -2
Cc1ccc(C#CC[N+]2(C)CCCCC2)cc1 | -12 | 12 | -18 | / | / | 11
CC(=O)OC[C@H]1O[C@@H](n2ncc(=O)[nH]c2=O)[C@H](OC(C)=O)[C@@H]1OC(C)=O | 10 | 18 | 0 | 60* | 0 | 10
O=C(CSc1ccccc1F)NC(=O)NCc1ccco1 | -217 | 13 | -27 | 0 | 0 | 52*
COc1ccc(NC(=O)c2[nH]ncc2[N+](=O)[O-])cc1 | -19 | 1 | 80* | 1 | 1 | 5
CCCCSc1nnc(CNC(=O)C23CC4CC(CC(C4)C2)C3)n1Cc1ccccc1 | -1 | 9 | 15 | -5 | -1 | 17
COC(=O)c1ccccc1NC(=O)NCc1c(C)nn(C)c1C | -57 | 2 | -9 | -9 | -2 | 2

Screens deposited in PubChem by several laboratories.
